Reference: ChEMBL document CHEMBL3085664, “Structure-activity relationship of imidazopyridinium analogues as antagonists of neuropeptide s receptor” (J Med Chem, 2013)

Experiments:
Neuropeptide S receptor [1] = molecular target: T1, Neuropeptide S receptor (Homo sapiens, UniProt Q6W5P4); assay: Antagonist activity at neuropeptide S receptor (unknown origin) expressed in CHO cells assessed as inhibition of NPS-induced ERK activation after 20 mins by HTRF assay; format: cell-based
T1 sequence (Q6W5P4 whole entry): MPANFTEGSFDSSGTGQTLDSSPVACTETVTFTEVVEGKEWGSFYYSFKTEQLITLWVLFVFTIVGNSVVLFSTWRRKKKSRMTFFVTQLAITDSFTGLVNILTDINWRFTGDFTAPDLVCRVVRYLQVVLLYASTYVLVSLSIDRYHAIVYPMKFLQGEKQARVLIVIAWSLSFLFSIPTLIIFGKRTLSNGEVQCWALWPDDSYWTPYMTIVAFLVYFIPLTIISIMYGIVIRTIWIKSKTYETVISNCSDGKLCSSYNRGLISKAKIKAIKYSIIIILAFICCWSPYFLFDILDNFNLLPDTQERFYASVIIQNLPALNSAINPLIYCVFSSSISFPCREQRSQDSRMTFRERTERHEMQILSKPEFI

Neuropeptide S receptor [2] = molecular target: T1, Neuropeptide S receptor; assay: Antagonist activity at neuropeptide S receptor (unknown origin) expressed in CHO cells assessed as cAMP level after 30 mins by […] assay; format: functional, cell-based; conditions: read-out: IC50
Method in brief: (§1)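 CHO cells stably expressing NPSR, 1800 cells/well in 1536-well format, seeded overnight at 37°C in medium without Geneticin. Stimulation buffer (PBS, 0.1% BSA, 0.05% Tween-20, 500µM Ro 20-1724, EC80 NPS) was added for 30 min at 37°C. cAMP was read by HTRF (d2-cAMP/cryptate anti-cAMP in lysis buffer, 30 min). IC50 is the mean with SD of two independent experiments, each run in duplicate.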

[3] = Chemical stability of the compound in phosphate-buffered saline after 48 hrs; format: physicochemical; conditions: buffer
Method in brief: (§2)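 Compound was held in Hank's balanced buffer solution or PBS for 48 hours and checked for decomposition to other species.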

[4] = Chemical stability of the compound in HBBS buffer after 48 hrs; format: physicochemical; method in brief: as §2
Neuropeptide S receptor [5] = molecular target: T1, Neuropeptide S receptor; assay: Displacement of [125I]Tyr10-NPS from neuropeptide S receptor (unknown origin)
Method in brief: (§3)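 Whole CHO cells stably expressing human NPSR at 90–95% confluency in 24-well plates. Cells were incubated with 0.15 nM [125I]Y10-NPS plus increasing compound or unlabeled NPS in DMEM/0.1% BSA, 20°C, 1.5 hr. Nonspecific binding was defined with 1 µM unlabeled human NPS. Cells were washed, lysed in 1 N NaOH and counted by liquid scintillation. IC50 from one experiment in duplicate.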

Neuropeptide S receptor [6] = molecular target: T1, Neuropeptide S receptor; assay: Antagonist activity at neuropeptide S receptor (unknown origin) assessed as cAMP level by cell based assay; format: functional; method in brief: as §1
Neuropeptide S receptor [7] = molecular target: T1, Neuropeptide S receptor; assay: Antagonist activity at neuropeptide S receptor (unknown origin) expressed in CHO cells assessed as inhibition of NPS-induced calcium mobilization after 10 mins by fluorescence assay; format: functional, cell-based; conditions: read-out: IC50
Method in brief: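 CHO-NPSR cells, 2000/well in 1536-well plates, incubated overnight, then loaded with no-wash calcium dye for 1 h at 37°C. Compound in DMSO was added for 10 min. Baseline fluorescence was recorded 6 s at 1 Hz, then EC80 NPS in stimulation buffer was added and recording continued 4 min at 1 Hz on a kinetic reader. IC50 is the mean with SD of two independent experiments in duplicate.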

Neuropeptide S receptor [8] = molecular target: T1, Neuropeptide S receptor; assay: Antagonist activity at neuropeptide S receptor (unknown origin) assessed as intracellular calcium level by cell based assay; format: functional
Method in brief: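 CHO cells stably expressing NPSR were seeded at 2000 cells/well and incubated overnight at 37 °C, 5% CO2. They were loaded with no-wash calcium dye for 1 h, then preincubated with compound in DMSO for 10 min. Stimulation used NPS at EC80 in PBS/0.1% BSA/0.05% Tween-20 with 500 µM Ro 20-1724. Kinetic fluorescence was read at 1 Hz: 6 s baseline, then 4 min. IC50 is the mean ± SD of two independent experiments, each in duplicate.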

[9] = Metabolic stability in mouse liver microsomes assessed as compound remaining after 15 mins in presence NADPH; format: ADME, Microsome; conditions: read-out: Stability
Method in brief: (§4)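 Compound was incubated with mouse liver microsomes, and percent parent remaining was determined at 15, 30 and 60 min. Values are means from a single experiment run in duplicate.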

[10] = Metabolic stability in mouse liver microsomes assessed as compound remaining after 30 mins in presence NADPH; format: ADME, Microsome; conditions: read-out: Stability; method in brief: as §4
[11] = Metabolic stability in mouse liver microsomes assessed as compound remaining after 60 mins in absence NADPH; format: ADME, Microsome; conditions: read-out: Stability; method in brief: as §4
Mus musculus = assay: Inhibition of NPS-induced hyperlocomotion in mouse at 50 mg/kg, ip after 90 mins; format: functional; conditions: 1.5 h, route intraperitoneal
[12] = Drug level in mouse brain after 2 hrs; format: ADME, tissue-based; conditions: read-out: Drug uptake
[13] = Metabolic stability in mouse liver microsomes assessed as compound remaining after 15 mins in absence NADPH; format: ADME, Microsome; conditions: read-out: Stability; method in brief: as §4
[14] = Drug level in mouse brain after 15 mins; format: ADME, tissue-based; conditions: read-out: Drug uptake
[15] = Metabolic stability in mouse liver microsomes assessed as compound remaining after 60 mins in presence NADPH; format: ADME, Microsome; conditions: read-out: Stability; method in brief: as §4
Neuropeptide S receptor [16] = molecular target: T1, Neuropeptide S receptor; assay: Displacement of [125I]Tyr10-NPS from human neuropeptide S receptor expressed in CHO cells after 1.5 hrs by liquid scintillation counting; format: cell-based; method in brief: as §3
[17] = Metabolic stability in mouse liver microsomes assessed as compound remaining after 30 mins in absence NADPH; format: ADME, Microsome; conditions: read-out: Stability; method in brief: as §4

With `Cc1c(P(=S)(c2ccccc2)c2ccccc2)[n+]2ccccc2n1C.[I-]` the IC50 (Neuropeptide S receptor [1]) was 30 nM, the IC50 (Neuropeptide S receptor [2]) was 1700 nM and the Stability [3] was “Stable”. For the same compound, the Stability [4] was “Stable”, the IC50 (Neuropeptide S receptor [5]) was 84 nM and the IC50 (Neuropeptide S receptor [6]) was 1700 nM. For the same compound, the IC50 (Neuropeptide S receptor [7]) was 51 nM and the IC50 (Neuropeptide S receptor [8]) was 51 nM.
`O=C(NCc1ccc(F)cc1)N1CCN2C(=O)OC(c3ccccc3)(c3ccccc3)C2C1` (centres undefined) gave a remaining at 0.25 h [9] of 29%, a remaining at 0.5 h [10] of 9% and an IC50 (Neuropeptide S receptor [1]) of 14 nM. The remaining at 1 h [11] was 101%, the IC50 (Neuropeptide S receptor [2]) was 5.3 nM and the inhibition in vivo at 50 mg/kg (Mus musculus) was 50%. It also gave a concentration at 2 h [12] of 2 µM, a remaining at 0.25 h [13] of 105% and an IC50 (Neuropeptide S receptor [5]) of 48 nM. It also gave a concentration at 0.25 h [14] of 6 µM, an IC50 (Neuropeptide S receptor [6]) of 420 nM and a remaining at 1 h [15] of 2%. It also gave an IC50 (Neuropeptide S receptor [16]) of 25 nM, a remaining at 0.5 h [17] of 96% and an IC50 (Neuropeptide S receptor [7]) of 420 nM. It also gave an IC50 (Neuropeptide S receptor [8]) of 28 nM.
